Measurements from ChEMBL document CHEMBL1828615, “Synthesis of a series of 3,4-methanoarginines as side-chain conformationally restricted analogues of arginine” (Bioorg Med Chem, 2011).

Experiments:
[1] = molecular target: Nitric oxide synthase 1 (Rattus norvegicus) (UniProt P29476); assay: Inhibition of rat nNOS assessed as nitric oxide-mediated oxidation of haemoglobin-A0 at 300 uM using L-arginine by haemoglobin capture assay
Outline: (§1)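 For eNOS (bovine) and nNOS (rat), inhibition was tested as the effect of compound on L-arginine turnover, by hemoglobin capture at 30 °C. Buffer was 100 mM HEPES (pH 7.5) with 1.0 mM CaCl₂, 600 unit/mL calmodulin, NADPH, 0.125 mg/mL ferrous hemoglobin-A₀ and H₄B. Reactions were started with enzyme, and hemoglobin-A₀ oxidation was read at 401 nm.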

[2] = molecular target: T1, Nitric oxide synthase, inducible (Mus musculus) (UniProt P29477); assay: Inhibition of mouse iNOS assessed as nitric oxide-mediated oxidation of haemoglobin-A0 at 300 uM using L-arginine by haemoglobin capture assay
T1 sequence (whole entry): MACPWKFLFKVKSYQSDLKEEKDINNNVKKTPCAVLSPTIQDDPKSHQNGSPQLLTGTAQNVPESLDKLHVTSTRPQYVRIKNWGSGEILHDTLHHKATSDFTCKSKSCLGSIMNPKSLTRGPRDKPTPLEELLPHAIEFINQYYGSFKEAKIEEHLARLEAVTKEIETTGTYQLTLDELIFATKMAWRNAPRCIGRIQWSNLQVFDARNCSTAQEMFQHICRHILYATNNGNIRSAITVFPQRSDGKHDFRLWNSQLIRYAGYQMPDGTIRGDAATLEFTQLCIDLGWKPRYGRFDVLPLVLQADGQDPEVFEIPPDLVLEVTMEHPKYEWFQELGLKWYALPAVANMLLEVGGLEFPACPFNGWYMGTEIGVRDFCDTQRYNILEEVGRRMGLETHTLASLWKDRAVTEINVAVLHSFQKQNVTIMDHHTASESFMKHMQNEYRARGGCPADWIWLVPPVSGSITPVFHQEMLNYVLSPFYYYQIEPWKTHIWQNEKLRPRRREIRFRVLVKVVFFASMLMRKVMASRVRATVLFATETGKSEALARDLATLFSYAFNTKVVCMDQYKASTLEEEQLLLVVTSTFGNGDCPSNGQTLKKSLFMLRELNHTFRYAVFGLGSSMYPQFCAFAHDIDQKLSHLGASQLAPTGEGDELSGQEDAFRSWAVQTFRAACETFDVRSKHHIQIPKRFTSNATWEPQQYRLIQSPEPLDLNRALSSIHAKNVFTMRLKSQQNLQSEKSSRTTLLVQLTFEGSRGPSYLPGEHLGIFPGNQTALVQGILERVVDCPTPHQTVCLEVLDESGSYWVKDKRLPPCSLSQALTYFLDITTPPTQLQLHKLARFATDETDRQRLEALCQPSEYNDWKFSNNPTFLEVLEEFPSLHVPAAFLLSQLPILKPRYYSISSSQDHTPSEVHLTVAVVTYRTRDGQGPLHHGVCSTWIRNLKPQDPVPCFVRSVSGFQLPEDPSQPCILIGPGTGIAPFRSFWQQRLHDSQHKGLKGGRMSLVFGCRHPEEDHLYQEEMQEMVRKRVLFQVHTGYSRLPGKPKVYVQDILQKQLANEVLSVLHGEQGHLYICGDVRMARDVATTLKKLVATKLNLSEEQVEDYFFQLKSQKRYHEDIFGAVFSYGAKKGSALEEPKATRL
Outline: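 Murine iNOS inhibition was measured against L-arginine as substrate in a hemoglobin capture assay at 30 °C, without calcium or calmodulin. The mix held NADPH, 0.125 mg/mL ferrous hemoglobin-A₀ and H₄B in 100 mM HEPES (pH 7.5). Enzyme addition initiated the reaction, and NO-mediated oxidation was monitored at 401 nm.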

[3] = molecular target: T2, Nitric oxide synthase 3 (Bos taurus) (UniProt P29473); assay: Inhibition of bovine eNOS assessed as nitric oxide-mediated oxidation of haemoglobin-A0 at 300 uM using L-arginine by haemoglobin capture assay; outline: as §1
T2 sequence (whole entry): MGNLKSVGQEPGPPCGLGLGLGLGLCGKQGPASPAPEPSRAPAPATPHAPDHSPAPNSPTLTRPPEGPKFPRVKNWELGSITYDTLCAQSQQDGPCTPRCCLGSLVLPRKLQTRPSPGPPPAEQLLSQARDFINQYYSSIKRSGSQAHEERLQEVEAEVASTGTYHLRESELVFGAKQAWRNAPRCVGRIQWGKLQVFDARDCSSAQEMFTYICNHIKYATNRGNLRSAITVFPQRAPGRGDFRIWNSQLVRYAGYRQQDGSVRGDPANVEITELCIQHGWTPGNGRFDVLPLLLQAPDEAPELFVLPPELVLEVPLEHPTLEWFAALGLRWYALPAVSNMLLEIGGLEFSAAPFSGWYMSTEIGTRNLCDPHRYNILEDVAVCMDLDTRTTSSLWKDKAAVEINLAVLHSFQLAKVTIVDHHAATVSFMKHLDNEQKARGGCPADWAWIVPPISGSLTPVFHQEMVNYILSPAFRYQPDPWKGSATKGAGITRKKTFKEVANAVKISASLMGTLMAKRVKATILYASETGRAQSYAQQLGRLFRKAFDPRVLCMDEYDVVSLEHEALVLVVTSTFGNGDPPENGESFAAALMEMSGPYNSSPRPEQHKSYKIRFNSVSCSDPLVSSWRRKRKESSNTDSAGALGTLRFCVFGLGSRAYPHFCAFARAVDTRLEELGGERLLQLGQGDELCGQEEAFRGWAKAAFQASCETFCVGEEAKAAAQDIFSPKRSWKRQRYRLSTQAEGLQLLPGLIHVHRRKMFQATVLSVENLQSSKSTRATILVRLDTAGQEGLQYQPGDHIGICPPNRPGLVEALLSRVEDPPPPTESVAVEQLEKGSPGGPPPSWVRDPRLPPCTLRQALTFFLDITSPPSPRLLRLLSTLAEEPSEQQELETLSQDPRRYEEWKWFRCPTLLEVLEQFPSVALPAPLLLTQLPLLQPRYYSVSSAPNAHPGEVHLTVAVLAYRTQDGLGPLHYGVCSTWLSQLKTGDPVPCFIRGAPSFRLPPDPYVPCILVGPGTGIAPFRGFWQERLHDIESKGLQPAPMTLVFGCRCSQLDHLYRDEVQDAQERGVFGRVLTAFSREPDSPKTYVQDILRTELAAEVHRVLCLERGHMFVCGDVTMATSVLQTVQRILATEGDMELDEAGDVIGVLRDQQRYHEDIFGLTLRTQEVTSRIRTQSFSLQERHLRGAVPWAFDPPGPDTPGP

[4] = Selectivity ratio of km rat nNOS to km mouse iNOS by Michaelis-Menten equation analysis
[5] = Selectivity ratio of km for bovine eNOS to km for mouse iNOS by Michaelis-Menten equation analysis

Nitric oxide synthase 1 (Rattus norvegicus), sequence (P29476 whole entry): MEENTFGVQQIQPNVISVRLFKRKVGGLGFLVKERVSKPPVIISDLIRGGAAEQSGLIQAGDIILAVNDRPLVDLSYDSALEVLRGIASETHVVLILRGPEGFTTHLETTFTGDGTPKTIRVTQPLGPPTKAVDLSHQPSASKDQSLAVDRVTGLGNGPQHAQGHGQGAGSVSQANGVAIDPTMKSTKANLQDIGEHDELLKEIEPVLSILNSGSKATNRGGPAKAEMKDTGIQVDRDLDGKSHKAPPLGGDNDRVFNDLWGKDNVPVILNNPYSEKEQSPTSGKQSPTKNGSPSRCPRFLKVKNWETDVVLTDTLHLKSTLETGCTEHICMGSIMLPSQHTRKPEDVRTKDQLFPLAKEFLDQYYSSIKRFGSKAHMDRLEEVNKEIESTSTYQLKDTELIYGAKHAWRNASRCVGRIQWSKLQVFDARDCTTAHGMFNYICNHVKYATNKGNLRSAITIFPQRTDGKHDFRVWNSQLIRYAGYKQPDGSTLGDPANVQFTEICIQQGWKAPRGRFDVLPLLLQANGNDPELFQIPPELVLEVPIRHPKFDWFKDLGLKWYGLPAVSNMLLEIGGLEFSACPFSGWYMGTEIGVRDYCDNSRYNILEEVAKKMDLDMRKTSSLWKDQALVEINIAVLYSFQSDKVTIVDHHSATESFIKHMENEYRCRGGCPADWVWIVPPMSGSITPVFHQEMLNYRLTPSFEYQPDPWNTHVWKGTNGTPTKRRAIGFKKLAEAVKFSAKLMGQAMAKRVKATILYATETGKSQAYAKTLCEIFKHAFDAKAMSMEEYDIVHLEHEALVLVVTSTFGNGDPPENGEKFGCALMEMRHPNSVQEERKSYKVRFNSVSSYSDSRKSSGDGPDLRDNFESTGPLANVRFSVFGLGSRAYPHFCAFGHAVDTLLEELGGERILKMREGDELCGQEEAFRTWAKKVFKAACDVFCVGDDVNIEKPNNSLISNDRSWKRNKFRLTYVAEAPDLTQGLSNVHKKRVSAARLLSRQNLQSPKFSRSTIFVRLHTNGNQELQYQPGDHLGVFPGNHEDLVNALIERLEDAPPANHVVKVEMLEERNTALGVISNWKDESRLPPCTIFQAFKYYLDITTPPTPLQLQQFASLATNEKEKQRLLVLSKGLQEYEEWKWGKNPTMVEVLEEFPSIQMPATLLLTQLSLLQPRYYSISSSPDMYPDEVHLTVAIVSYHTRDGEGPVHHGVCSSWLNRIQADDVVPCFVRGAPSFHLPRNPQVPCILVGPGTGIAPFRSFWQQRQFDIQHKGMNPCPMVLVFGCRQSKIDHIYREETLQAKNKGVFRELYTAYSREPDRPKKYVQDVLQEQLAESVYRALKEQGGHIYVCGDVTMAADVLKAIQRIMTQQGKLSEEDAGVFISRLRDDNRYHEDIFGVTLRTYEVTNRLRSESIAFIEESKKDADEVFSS

`N=C(N)NC[C@@H]1C[C@@H]1[C@H](N)C(=O)O` showed an inhibition [1] of 30%, an inhibition [2] of 22% and an inhibition [3] of 16%.
`N=C(N)NC[C@@H]1C[C@H]1[C@@H](N)C(=O)O` gave an inhibition [1] of 13%, an inhibition [2] of 19% and an inhibition [3] of 4%.
With `N=C(N)NC[C@H]1C[C@@H]1[C@H](N)C(=O)O` the Ratio [4] was 2.6 and the Ratio [5] was 5.6.
Work on `N=C(N)NC[C@H]1C[C@@H]1[C@@H](N)C(=O)O` yielded an inhibition [1] of 5%, an inhibition [2] of 19% and an inhibition [3] of 23%.
Compound `N=C(N)NC[C@@H]1C[C@H]1[C@H](N)C(=O)O` has an inhibition [1] of 16%, an inhibition [2] of 26% and an inhibition [3] of 45%.
Compound `N=C(N)NC[C@@H]1C[C@@H]1[C@@H](N)C(=O)O` has an inhibition [1] of 10%, an inhibition [2] of 24% and an inhibition [3] of 4%.
With `N=C(N)NCCC[C@H](N)C(=O)O` the Ratio [4] was 3.5 and the Ratio [5] was 8.6.
`N=C(N)NC[C@H]1C[C@H]1[C@H](N)C(=O)O` gave a Ratio [4] of 2.3 and a Ratio [5] of 3.6.
In the case of `N=C(N)NC[C@H]1C[C@H]1[C@@H](N)C(=O)O`, the inhibition [1] is reported as 30%, the inhibition [2] is reported as 14% and the inhibition [3] is reported as 27%.
